Assay results as given in ChEMBL document CHEMBL3351368, “Biphenyl-4-carboxylic acid [2-(1H-indol-3-yl)-ethyl]-methylamide (CA224), a nonplanar analogue of fascaplysin, inhibits Cdk4 and tubulin polymerization: evaluation of in vitro and in vivo anticancer activity” (J Med Chem, 2014).
In brackets after ≈: the same amount, converted by molar mass. Activity calls are given as the source filed them.

Experiments:
[1] = system: LS174T; assay: Reduction Cdk1 level in p53+, pRb+ human LS 174T cells at IC50 concentration after 24 hrs by Western blot analysis
[2] = system: NCI-H1299; assay: Cell cycle arrest in human NCI-H1299 cells assessed as accumulation of cells at S phase at IC50 concentration after 24 hrs by flow cytometry (reference value: 21%); format: functional
[3] = AUC (0 to t) in BALB/c mouse at 1 mg/kg, iv; format: ADME, organism-based; parameters: dose 1 mg/kg, route intravenous; settings: plasma
Procedure, shortened: (§1)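 BALB/c mice given a single dose of 1.0 mg/kg IV or 10 mg/kg orally; plasma concentration followed over time and pharmacokinetic parameters derived from the time-concentration profile.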

[4] = system: LS174T; assay: Induction of p21 level in p53+, pRb+ human LS 174T cells at IC50 concentration after 24 hrs by Western blot analysis
[5] = Volume of distribution in BALB/c mouse at 1 mg/kg, iv; format: ADME, organism-based; parameters: dose 1 mg/kg, route intravenous; settings: in vivo
Procedure, shortened: as §1

[6] = molecular target: CYP2C9 (Homo sapiens, UniProt P11712); assay: Inhibition of human recombinant CYP2C9 at 10 uM; format: ADME
[7] = system: MiaPaCa; assay: Effect on p27 level in p53His273 mutant, pRb+ human MiaPaCa cells at IC50 concentration after 48 hrs by Western blot analysis; format: functional
[8] = system: A549; assay: Induction of apoptosis in p53+, pRb+ human A549 cells assessed as fragmented nuclei/distrupted cell membrane at 1 to 10 uM by DAPI staining-based flow cytometry; format: functional; settings: TDE = time-dependent effect
[9] = molecular target: Tubulin (Homo sapiens) (UniProt P68371+Q9H4B7+P0DPH7+P68366+Q13509+Q71U36+P04350+Q3ZCM7+P07437+P68363+Q9BQE3+Q6PEY2+Q13885+Q9BVA1+Q9BUF5); assay: Inhibition of tubulin (unknown origin) polymerization assessed as decrease in Vmax measured at 25 uM by spectrophotometry; format: protein-complex assay
Procedure, shortened: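 Purified tubulin polymerisation followed as absorbance increase over about 4000 s. Vmax (mOD/min) is taken as the read-out, with final polymer mass also noted. Compound is tested at 2.5, 5, 10 and 25 µM alongside untreated control, paclitaxel 10 µM (enhancer) and nocodazole 10 µM (inhibitor). Curves are the average of three independent experiments.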

[10] = species: Homo sapiens; assay: Inhibition of human PKA assessed as enzyme activity at 10 uM
[11] = Cell cycle arrest in mouse BNL-CL2 cells assessed as accumulation of cells at G2/M phase at IC50 concentration after 48 hrs by flow cytometry (reference value: 23%); format: functional
Procedure, shortened: (§2)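 Normal (BNL CL2) and SV40 large T-antigen transformed (BNL SV A.8) mouse embryonic hepatic cells were treated at IC50 or IC70 concentration for 48 h. Analysis was by FACS, with apoptosis taken as % cells in the sub-G1 peak. Untreated cells served as control.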

[12] = system: A549; assay: Cell cycle arrest in human A549 cells assessed as accumulation of cells at S phase at IC50 concentration after 24 hrs by flow cytometry (reference value: 29%); format: functional
[13] = system: NCI-H460; assay: Induction of apoptosis in p53+, pRb+ human NCI-H460 cells assessed as fragmented nuclei/distrupted cell membrane at 1 to 10 uM by DAPI staining-based flow cytometry; format: functional; settings: TDE = time-dependent effect
[14] = system: NCI-H358; assay: Induction of apoptosis in p53 null, […] human NCI-H358 cells assessed as fragmented nuclei/distrupted cell membrane after 24 hrs by DAPI staining-based flow cytometry
[15] = molecular target: Protein kinase C alpha type (Homo sapiens) (UniProt P17252); assay: Inhibition of human PKCalpha assessed as enzyme activity at 10 uM
[16] = molecular target: Cyclin-dependent kinase 1/cyclin B1 (Homo sapiens, UniProt P06493); assay: Binding affinity to human CDK1/cyclinB1; format: protein-complex assay
[17] = Growth inhibition of mouse BNL-CL2 cells after 48 hrs by MTT assay; format: functional, cell-based; settings: BNL CL.2, 48 h
Procedure, shortened: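 MTT cell proliferation assay. IC50 (µM) was defined as the concentration giving 50% inhibition of cell growth.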

[18] = molecular target: Cyclin-dependent kinase 5/CDK5 activator 1 (Homo sapiens) (UniProt Q00535+Q15078); assay: Inhibition of human CDK5/p35 assessed as enzyme activity at 10 uM; format: protein-complex assay
[19] = Solubility in phosphate buffered saline; format: physicochemical
[20] = molecular target: CYP2D6 (Homo sapiens, UniProt P10635); assay: Inhibition of human recombinant CYP2D6 at 10 uM; format: ADME
[21] = Cmax in BALB/c mouse at 1 mg/kg, iv; format: ADME, organism-based; parameters: dose 1 mg/kg, route intravenous; settings: in vivo
Procedure, shortened: as §1

[22] = system: NCI-H460; assay: Antitumor activity against human NCI-H460 cells xenografted in SCID mouse assessed as inhibition of tumor growth at 100 mg/kg, ip relative to untreated control; format: functional, organism-based; parameters: dose 100 mg/kg
Procedure, shortened: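 Female SCID mice (15-24 g, 6-8 weeks) were given 5.3 × 10^6 NCI-H460 cells s.c. on the dorsal side. At 4-6 mm tumours (about 6 days) they were randomised into groups of 6 or 7 and dosed i.p. for 9 consecutive days. Tumour size was recorded every 2-5 days; weight = L × W² × 0.5. %T/C and %GI = 100 − %T/C; Student t-test versus control.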

[23] = system: BNL-CL2; assay: Cell cycle arrest in mouse BNL-CL2 cells assessed as accumulation of cells at G2/M phase at IC70 concentration after 48 hrs by flow cytometry; format: functional, cell-based
Procedure, shortened: as §2

[24] = molecular target: Cyclin-dependent kinase 7/ cyclin H (Homo sapiens) (UniProt P51946+P50613); assay: Inhibition of human CDK7/cyclinH assessed as enzyme activity at 10 uM; format: protein-complex assay
[25] = system: NCI-H1299; assay: Cell cycle arrest in human NCI-H1299 cells assessed as accumulation of cells at G0/G1 phase at IC50 concentration after 24 hrs by flow cytometry (reference value: 56%); format: functional
[26] = Cell cycle arrest in mouse BNL-SVA.8 cells assessed as accumulation of cells at subG1 phase at IC70 concentration after 48 hrs by flow cytometry; format: functional
Procedure, shortened: as §2

[27] = system: NCI-H1299; assay: Cell cycle arrest in human NCI-H1299 cells assessed as accumulation of cells at G2/M phase at IC50 concentration after 24 hrs by flow cytometry (reference value: 18%); format: functional
[28] = Displacement of ethidium bromide from closed circular plasmid DNA (unknown origin) by fluorescence quenching assay
[29] = system: NCI-H358; assay: Cell cycle arrest in human NCI-H358 cells assessed as accumulation of cells at G0/G1 phase at IC50 concentration after 18 hrs by flow cytometry in presence of […] uM hydroxyurea for 18 hrs (reference value: 50%); format: functional
[30] = Antitumor activity against human HCT116 cells xenografted in SCID mouse assessed as inhibition of tumor growth at 100 mg/kg, ip relative to untreated control; format: functional; settings: HCT-116, ip, route intraperitoneal
Procedure, shortened: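 SCID male mice, 18-25 g, 6-8 weeks old, received 6.6 × 10^6 HCT-116 cells subcutaneously on the dorsal side. Randomized into groups of 7 at 4-6 mm tumors (about 5 days), then dosed intraperitoneally for 9 consecutive days. Tumor size recorded every 2-5 days, weight = L×W²×0.5; %GI = 100 − %T/C. Body weight taken daily relative to start; Student t-test.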

Cyclin-dependent kinase 5/CDK5 activator 1 (Homo sapiens), sequence (Q00535 whole entry): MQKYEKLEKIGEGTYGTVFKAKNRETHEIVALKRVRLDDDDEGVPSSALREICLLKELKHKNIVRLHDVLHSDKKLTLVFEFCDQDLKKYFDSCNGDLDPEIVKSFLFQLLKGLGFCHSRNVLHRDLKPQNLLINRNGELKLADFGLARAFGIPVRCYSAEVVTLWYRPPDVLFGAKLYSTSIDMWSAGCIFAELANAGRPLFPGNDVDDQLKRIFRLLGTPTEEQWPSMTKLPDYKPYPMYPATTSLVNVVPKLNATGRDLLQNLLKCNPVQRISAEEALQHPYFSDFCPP
Cyclin-dependent kinase 5/CDK5 activator 1 (Homo sapiens), sequence (Q15078 99-307 partner limits assumed): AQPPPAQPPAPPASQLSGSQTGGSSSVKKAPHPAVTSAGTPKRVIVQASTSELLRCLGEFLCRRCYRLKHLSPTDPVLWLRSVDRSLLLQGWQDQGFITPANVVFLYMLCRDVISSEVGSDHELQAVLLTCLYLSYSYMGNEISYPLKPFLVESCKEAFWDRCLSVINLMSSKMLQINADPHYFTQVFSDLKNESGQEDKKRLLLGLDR
CYP2D6, sequence (P10635 whole entry): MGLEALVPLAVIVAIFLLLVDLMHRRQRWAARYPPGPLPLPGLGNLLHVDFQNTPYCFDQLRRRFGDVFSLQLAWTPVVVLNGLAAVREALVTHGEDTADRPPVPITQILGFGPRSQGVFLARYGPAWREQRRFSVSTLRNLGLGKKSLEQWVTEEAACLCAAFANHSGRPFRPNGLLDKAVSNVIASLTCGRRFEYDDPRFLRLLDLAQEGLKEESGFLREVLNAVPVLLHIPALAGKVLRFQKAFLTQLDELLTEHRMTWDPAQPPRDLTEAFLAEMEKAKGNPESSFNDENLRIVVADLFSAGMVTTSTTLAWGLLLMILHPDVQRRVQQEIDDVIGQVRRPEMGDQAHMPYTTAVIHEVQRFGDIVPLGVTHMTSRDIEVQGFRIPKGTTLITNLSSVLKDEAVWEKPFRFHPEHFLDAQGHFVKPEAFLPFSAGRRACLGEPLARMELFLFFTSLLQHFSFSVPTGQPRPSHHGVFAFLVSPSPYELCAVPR
Cyclin-dependent kinase 1/cyclin B1, sequence (P06493 whole entry): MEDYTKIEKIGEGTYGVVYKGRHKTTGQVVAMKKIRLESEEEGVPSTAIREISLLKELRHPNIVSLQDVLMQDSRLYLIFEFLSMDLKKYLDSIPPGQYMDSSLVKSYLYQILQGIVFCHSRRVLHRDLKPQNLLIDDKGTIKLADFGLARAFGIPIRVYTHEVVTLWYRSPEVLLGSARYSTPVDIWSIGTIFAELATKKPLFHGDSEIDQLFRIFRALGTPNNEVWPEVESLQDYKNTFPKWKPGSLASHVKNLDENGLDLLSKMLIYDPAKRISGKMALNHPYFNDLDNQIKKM
Cyclin-dependent kinase 1/cyclin B1, sequence (P14635 whole entry, further chain): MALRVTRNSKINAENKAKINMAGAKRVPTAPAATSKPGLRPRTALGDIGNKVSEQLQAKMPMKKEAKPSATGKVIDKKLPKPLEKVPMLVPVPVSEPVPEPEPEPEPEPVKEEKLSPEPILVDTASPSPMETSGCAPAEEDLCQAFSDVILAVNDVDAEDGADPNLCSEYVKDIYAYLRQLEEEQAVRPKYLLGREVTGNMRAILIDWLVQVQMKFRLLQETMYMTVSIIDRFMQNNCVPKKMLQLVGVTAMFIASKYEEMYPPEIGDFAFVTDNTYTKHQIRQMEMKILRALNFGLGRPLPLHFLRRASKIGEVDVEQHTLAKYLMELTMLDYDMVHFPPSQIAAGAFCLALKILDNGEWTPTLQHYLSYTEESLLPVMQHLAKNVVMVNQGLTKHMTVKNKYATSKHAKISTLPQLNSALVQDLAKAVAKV
CYP2C9, sequence (P11712 whole entry): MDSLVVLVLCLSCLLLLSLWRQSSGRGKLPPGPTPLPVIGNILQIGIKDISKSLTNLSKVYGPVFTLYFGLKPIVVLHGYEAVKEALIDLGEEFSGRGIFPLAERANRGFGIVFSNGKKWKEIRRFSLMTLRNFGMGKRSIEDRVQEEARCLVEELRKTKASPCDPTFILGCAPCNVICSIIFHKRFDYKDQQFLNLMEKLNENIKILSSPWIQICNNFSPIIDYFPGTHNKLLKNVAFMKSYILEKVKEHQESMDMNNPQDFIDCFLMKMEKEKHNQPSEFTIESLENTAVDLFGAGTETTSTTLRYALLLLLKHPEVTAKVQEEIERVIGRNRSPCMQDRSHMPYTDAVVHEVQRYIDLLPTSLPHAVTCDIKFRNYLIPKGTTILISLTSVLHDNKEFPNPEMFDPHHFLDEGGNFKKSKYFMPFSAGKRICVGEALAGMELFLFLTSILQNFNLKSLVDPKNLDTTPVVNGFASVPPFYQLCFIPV

CN(CCc1c[nH]c2ccccc12)C(=O)c1ccc(-c2ccccc2)cc1
inhibition [1]: Active | Activity [2]: 10% | AUC(0-t) [3]: 0.187 µg·h/mL | Activity [4]: Active | Vd [5]: 2.52 L/kg | inhibition at 10 µM [6]: 51% | Activity [7]: inactive | Activity [8]: tde | Activity (milli optical density/minute) [9]: 0.4 | inhibition [10]: inactive | Activity [11]: 54% | Activity [12]: 4% | Activity [13]: tde | Activity [14]: Dose-dependent effect | inhibition [15]: inactive | IC50 [16]: > 500 µM | IC50 [17]: 2.6 µM | inhibition [18]: inactive | solubility [19]: 0.125 mg/mL (≈ 353 µM) | inhibition at 10 µM [20]: 14% | Cmax [21]: 0.371 µg/mL | Activity [22]: Active | Activity [23]: Active | inhibition [24]: inactive | Activity [25]: 22% | Activity [26]: 44% | Activity [27]: 71% | inhibition [28]: inactive | Activity [29]: 16% | inhibition in vivo at 100 mg/kg [30]: 80%
